Laboratory results: ChEMBL document CHEMBL1142374, “Rational design of 4-amino-5,6-diaryl-furo[2,3-d]pyrimidines as potent glycogen synthase kinase-3 inhibitors” (Bioorg Med Chem Lett, 2008)
Blank lines part the entries; values can stand above or below the compound they belong to.

Columns and labels:
[1] = molecular target: Glycogen synthase kinase-3 beta (Homo sapiens, UniProt P49841); test: Inhibition of human GSK3-beta by fluorescence anisotropy binding assay
Summary of the method: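 Competitive fluorescence anisotropy binding against a fluorescently labelled inhibitor. Compound typically 24 pM–25 µM final, DMSO <3%. Equilibrated 60–180 min at ambient temperature; anisotropy read at ex 485/em 535 nm. Assay error ±0.2 log units.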

[2] = molecular target: Vascular endothelial growth factor receptor 2 (Homo sapiens, UniProt P35968); test: Inhibition of VEGFR2
Vascular endothelial growth factor receptor 2, sequence (P35968 whole entry): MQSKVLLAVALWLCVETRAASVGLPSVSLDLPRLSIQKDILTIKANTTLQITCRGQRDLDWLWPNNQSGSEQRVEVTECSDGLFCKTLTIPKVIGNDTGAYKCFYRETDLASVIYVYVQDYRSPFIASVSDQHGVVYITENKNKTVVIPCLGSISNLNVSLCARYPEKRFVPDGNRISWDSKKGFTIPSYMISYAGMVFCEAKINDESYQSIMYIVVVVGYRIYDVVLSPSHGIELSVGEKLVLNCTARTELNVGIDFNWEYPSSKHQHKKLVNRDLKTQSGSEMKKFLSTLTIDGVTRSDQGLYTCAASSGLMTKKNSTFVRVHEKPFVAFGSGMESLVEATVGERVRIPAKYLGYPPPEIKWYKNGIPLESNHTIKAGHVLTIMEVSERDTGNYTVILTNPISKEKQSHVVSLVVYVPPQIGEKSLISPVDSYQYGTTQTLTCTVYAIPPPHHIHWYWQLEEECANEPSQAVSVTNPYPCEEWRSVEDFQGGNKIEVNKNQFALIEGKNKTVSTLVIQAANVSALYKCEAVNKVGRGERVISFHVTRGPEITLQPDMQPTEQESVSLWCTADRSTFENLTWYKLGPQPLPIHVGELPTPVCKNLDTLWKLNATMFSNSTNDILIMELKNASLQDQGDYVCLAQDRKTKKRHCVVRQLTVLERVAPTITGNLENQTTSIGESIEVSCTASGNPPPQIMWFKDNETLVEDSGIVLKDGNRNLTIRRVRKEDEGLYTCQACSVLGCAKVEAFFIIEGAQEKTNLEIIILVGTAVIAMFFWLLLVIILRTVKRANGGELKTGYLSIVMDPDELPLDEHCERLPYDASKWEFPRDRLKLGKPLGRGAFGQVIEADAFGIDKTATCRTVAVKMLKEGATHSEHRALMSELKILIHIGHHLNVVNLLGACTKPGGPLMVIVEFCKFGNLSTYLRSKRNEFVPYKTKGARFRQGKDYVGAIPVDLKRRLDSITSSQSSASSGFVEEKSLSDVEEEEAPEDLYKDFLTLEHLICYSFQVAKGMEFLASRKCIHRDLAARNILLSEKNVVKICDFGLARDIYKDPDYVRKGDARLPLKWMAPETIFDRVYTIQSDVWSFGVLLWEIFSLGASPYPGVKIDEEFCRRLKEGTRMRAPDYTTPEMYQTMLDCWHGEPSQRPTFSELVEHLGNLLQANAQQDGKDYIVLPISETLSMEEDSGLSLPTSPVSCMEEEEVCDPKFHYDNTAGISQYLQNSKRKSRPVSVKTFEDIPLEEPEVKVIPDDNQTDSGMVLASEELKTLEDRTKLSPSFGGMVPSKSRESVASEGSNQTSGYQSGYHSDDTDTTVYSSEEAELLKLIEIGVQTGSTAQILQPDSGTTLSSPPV

[3] = molecular target: Cyclin-dependent kinase 2 (Homo sapiens) (UniProt P24941); test: Inhibition of CDK2 at 10 uM
[4] = molecular target: Dual specificity mitogen-activated protein kinase kinase 1 (Homo sapiens) (UniProt Q02750); test: Inhibition of MEK1 at 10 uM
Dual specificity mitogen-activated protein kinase kinase 1 (Homo sapiens), sequence (Q02750 whole entry): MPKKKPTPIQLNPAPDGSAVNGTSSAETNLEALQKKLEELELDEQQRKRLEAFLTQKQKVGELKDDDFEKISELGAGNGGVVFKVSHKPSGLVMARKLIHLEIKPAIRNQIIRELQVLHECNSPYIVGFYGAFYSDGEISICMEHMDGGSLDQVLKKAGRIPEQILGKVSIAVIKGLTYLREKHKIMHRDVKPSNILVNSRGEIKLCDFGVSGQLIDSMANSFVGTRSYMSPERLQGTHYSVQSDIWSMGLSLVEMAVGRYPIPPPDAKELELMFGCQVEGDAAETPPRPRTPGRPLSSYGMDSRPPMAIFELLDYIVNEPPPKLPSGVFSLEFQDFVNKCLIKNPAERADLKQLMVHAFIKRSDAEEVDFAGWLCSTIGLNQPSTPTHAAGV

[5] = molecular target: Glycogen synthase kinase-3 beta (Rattus norvegicus, UniProt P18266); test: Inhibition of rat GSK3-beta in L6 cells assessed as accumulation of glycogen; type: cell-based
Glycogen synthase kinase-3 beta (Rattus norvegicus, UniProt P18266), sequence (P18266 whole entry): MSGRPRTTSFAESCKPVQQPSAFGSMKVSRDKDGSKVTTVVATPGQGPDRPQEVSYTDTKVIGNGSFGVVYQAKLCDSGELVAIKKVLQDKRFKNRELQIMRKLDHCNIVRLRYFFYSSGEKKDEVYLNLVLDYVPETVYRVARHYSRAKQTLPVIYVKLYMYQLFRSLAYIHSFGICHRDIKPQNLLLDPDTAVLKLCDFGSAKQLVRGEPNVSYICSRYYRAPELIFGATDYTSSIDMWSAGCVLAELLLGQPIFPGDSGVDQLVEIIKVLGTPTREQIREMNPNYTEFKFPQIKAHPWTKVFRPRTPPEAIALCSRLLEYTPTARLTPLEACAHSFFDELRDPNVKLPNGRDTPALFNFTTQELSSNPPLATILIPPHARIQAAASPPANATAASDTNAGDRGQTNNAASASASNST

[6] = Inhibition of GSK3 at 10 uM
[7] = molecular target: Mitogen-activated protein kinase 8 (Homo sapiens) (UniProt P45983); test: Inhibition of JNK1 at 10 uM
Mitogen-activated protein kinase 8 (Homo sapiens), sequence (P45983 whole entry): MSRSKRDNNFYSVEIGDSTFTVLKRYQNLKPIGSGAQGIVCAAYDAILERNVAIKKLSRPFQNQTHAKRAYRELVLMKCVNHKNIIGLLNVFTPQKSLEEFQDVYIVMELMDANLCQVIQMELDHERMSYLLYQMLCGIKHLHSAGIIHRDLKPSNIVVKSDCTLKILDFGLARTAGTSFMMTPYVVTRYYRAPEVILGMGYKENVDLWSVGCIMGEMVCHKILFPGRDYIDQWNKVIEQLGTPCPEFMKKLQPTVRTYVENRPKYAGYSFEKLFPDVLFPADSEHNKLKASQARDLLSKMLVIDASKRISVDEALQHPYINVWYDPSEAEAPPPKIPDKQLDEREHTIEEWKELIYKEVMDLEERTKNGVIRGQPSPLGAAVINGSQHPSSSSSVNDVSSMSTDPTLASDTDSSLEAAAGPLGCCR

[8] = Inhibition of MAPK at 10 uM
[9] = Inhibition of AMPK at 10 uM
[10] = molecular target: T1, Serine/threonine-protein kinase Chk1 (Homo sapiens) (UniProt O14757); test: Inhibition of CHK1 at 10 uM
T1 sequence (whole entry): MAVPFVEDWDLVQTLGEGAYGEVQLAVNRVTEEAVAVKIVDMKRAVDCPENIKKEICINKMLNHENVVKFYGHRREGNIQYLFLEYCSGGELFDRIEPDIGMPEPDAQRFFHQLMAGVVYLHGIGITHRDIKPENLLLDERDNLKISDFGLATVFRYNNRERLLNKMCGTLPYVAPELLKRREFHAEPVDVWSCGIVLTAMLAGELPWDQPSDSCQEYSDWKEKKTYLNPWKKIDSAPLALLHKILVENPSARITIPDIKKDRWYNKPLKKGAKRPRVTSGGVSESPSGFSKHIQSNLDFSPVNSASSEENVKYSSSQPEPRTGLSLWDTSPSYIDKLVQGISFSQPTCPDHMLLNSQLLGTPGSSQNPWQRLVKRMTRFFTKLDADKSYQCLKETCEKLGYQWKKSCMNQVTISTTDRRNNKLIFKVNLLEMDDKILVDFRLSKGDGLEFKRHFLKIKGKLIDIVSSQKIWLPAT

[11] = Inhibition of PKA at 10 uM
[12] = molecular target: RAC-alpha serine/threonine-protein kinase (Homo sapiens) (UniProt P31749); test: Inhibition of PKBa at 10 uM
RAC-alpha serine/threonine-protein kinase (Homo sapiens), sequence (P31749 whole entry): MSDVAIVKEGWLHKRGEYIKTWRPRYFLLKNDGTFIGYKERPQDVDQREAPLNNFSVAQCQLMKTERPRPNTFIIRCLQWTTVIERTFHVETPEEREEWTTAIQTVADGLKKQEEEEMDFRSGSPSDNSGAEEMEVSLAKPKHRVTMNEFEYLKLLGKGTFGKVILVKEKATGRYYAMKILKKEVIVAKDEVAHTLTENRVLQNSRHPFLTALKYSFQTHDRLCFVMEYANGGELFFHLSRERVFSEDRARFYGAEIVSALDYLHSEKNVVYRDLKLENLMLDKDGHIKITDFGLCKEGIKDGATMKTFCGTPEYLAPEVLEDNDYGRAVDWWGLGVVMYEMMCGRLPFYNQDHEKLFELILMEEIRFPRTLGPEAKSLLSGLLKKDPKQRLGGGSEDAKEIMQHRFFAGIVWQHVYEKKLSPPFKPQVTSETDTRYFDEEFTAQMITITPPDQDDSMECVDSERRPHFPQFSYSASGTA

[13] = molecular target: T2, Serine/threonine-protein kinase Sgk1 (Homo sapiens) (UniProt O00141); test: Inhibition of SGK at 10 uM
T2 sequence (whole entry): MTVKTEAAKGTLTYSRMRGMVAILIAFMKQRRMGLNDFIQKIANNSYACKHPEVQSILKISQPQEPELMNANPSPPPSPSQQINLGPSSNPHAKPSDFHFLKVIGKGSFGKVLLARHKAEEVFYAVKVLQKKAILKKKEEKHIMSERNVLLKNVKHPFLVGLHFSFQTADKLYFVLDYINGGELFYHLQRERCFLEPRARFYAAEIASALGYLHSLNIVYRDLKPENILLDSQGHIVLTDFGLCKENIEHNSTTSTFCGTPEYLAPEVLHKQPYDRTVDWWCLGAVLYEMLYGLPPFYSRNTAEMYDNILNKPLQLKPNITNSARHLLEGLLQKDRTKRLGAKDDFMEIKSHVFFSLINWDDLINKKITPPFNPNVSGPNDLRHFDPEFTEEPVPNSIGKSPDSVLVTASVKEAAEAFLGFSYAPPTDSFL

Glycogen synthase kinase-3 beta (Homo sapiens, UniProt P49841), sequence (P49841 whole entry): as the sequence (P18266 whole entry) above, with M240V, P390T, A392T, T400A, A402T counted along it

IC50 [1]: 1.59 µM
SMILES: Nc1ncnc2oc(-c3cccnc3)c(-c3ccc(NC(=O)c4cccc(F)c4)cc3)c12

IC50 [1]: 0.475 µM
SMILES: CS(=O)(=O)Nc1ccc(-c2c(-c3cccnc3)oc3ncnc(N)c23)cc1

IC50 [1]: 1.63 µM
SMILES: CC(=O)Nc1ccc(-c2c(-c3cccnc3)oc3ncnc(N)c23)cc1

IC50 [1]: 0.023 µM
SMILES: Nc1ncnc2oc(-c3cccnc3)c(-c3ccc(NS(=O)(=O)c4cccs4)cc3)c12

IC50 [1]: > 15 µM
SMILES: COc1ccc(-c2oc3ncnc(N)c3c2-c2ccc(NS(=O)(=O)c3ccccc3)cc2)cc1

IC50 [1]: > 15 µM
SMILES: COc1ccc(-c2oc3ncnc(N)c3c2-c2ccc(OC)cc2)cc1

IC50 [2]: 1.12 µM
inhibition [3]: 27%
inhibition [4]: -0%
EC50 [5]: 3.2 µM
inhibition [6]: 100%
inhibition [7]: 7%
inhibition [8]: 5%
inhibition [9]: 44%
inhibition [10]: 3%
inhibition [11]: -0%
inhibition [12]: 29%
inhibition [13]: 3%
IC50 [1]: 0.03 µM
SMILES: Nc1ncnc2oc(-c3cccnc3)c(-c3ccc(NS(=O)(=O)c4ccccc4)cc3)c12
